Legend:
[1] = Complete blood count and metabolic profiling 24 h after PA administration; format: in vivo, mice; conditions: 24 h after administration
Outline: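 Blood was drawn from mice 24 h after PA or PBS administration and sent to an external laboratory for complete blood count and metabolic profiling. Groups were compared by two-way ANOVA with Bonferroni post-tests.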

[2] = format: in vivo, athymic nude mice bearing MDA-MB-231 tumors; conditions: IP, Alexa 700-labelled KLAK PA
Outline: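 Female athymic nude mice carried orthotopic MDA-MB-231 mammary tumours. Dialysed Alexa 700-conjugated PA (20 mg/kg, 1.8 mM; 2.5 μg dye) was given ip, ± 27 mg/kg coassembled PEG PA. Plasma was collected by tail bleed or terminal cardiac puncture, spun 10 000 rpm for 10 min, and read on a plate reader. Paraformaldehyde-fixed tissues were imaged as average radiant efficiency; n = 6 per time point.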

[3] = 1H diffusion ordered spectroscopy; format: physicochemical; conditions: DOSY, D2O, ambient temperature; 5 mM KLAK PA alone or 2.5 mM KLAK PA and 2.5 mM PEG PA
Outline: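 Coassembled by dissolving each PA separately in HFIP, mixing at least 15 min, lyophilizing, redissolving in water and lyophilizing again. 1H DOSY at 600 MHz and ambient temperature in 99.9% D2O, at constant total PA of 5 mM (single PA) or 2.5 mM + 2.5 mM (mixed). 32 points were acquired with a 7 μs 90-degree pulse.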

[4] = Cryogenic and conventional TEM of nanostructures; format: physicochemical; conditions: cryo-TEM
Outline: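 For conventional TEM, samples were drop-cast on carbon-coated copper grids and stained with 2% aqueous uranyl acetate. For cryo-TEM, grids were blotted at 95% humidity and plunged into liquid ethane. Both were imaged at 100 keV.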

[5] = Small angle X-ray scattering; format: physicochemical; conditions: 2 mM; -1 indicative of cylinders, -2 possibly bundling
Outline: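 Synchrotron SAXS used 15 keV X-rays from a double-crystal monochromator and an offset CCD to cover a wide angle range. Samples at 2 mM were held in 1.5 mm quartz capillaries; incident flux was about 10^12 photons/s. Intensity was plotted on a relative scale against q = (4π/λ) sin(θ/2).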

palmitoyl-A4G3(KLAKLAK)2 [KLAK PA]
alkaline phosphatase levels ([1]; compared with PBS treated controls): significantly lower
blood glucose levels ([1]; mice): significantly higher
observed plasma half-lives ([2]; plasma fluorescence, mice): on the order of several hours
tissue localization of fluorescence ([2]; tumor bearing mice, IVIS): predominantly localized to liver and kidney
diffusion coefficient of KLAK PA (peak at 2.83 ppm) [3]: 0.69×10^−10 m^2/s
fiber diameter [4]: roughly 10 nm
fiber length [4]: several hundred
SAXS slope in the low-q range [5]: approximately -2
